Measured values published in ChEMBL document CHEMBL1153381, “Discovery of 2-(5-nitrothiazol-2-ylthio)benzo[d]thiazoles as novel c-Jun N-terminal kinase inhibitors” (Bioorg Med Chem, 2009).

How the values were obtained:
[1] = Inhibition of cJNK phosphorylation by pepJIP1 displacement DELFIA assay
[2] = Inhibition of cJNK phosphorylation by Lantha screen assay
[3] = Inhibition of lethal factor
[4] = Metabolic stability in rat plasma assessed as drug level remaining after 1 hr; format: ADME, cell-free; settings: read-out: Stability
Method in brief: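 Fresh rat plasma with 1 μM compound (2.5% final DMSO) at 37 °C, stopped at 0, 30 and 60 min with methanol plus internal standard, analysed by LC–MS. Percent parent remaining was taken against 0 min from peak-area ratios to internal standard. Run in duplicate with a plasma-labile positive control.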

[5] = biological target: Mitogen-activated protein kinase 14 (Homo sapiens, UniProt Q16539); assay: Inhibition of p38alpha
Mitogen-activated protein kinase 14, sequence (Q16539 whole entry): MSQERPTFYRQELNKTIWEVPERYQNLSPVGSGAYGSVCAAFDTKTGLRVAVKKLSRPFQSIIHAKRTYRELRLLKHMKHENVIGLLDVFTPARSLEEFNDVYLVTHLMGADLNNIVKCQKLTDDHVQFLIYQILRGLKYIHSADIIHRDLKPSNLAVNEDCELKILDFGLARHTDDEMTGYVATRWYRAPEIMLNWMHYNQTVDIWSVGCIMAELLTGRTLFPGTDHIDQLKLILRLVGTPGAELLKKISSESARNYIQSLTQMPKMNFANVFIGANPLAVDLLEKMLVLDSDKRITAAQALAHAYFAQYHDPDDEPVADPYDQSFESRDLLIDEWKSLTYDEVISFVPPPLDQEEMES

[6] = biological target: RAC-alpha serine/threonine-protein kinase (Homo sapiens) (UniProt P31749); assay: Inhibition of AKT at 100 uM
RAC-alpha serine/threonine-protein kinase (Homo sapiens), sequence (P31749 whole entry): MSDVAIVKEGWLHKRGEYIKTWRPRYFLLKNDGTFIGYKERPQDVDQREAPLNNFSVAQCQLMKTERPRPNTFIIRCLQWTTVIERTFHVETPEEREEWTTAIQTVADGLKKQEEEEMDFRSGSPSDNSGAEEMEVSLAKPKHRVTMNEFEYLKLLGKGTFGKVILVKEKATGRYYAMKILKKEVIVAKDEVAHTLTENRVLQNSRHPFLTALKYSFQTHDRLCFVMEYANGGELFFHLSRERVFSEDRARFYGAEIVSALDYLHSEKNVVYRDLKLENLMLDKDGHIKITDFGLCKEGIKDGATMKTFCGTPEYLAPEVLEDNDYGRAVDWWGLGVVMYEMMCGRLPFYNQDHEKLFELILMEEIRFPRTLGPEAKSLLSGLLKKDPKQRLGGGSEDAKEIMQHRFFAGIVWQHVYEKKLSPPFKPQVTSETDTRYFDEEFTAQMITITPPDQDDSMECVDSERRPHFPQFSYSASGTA

[7] = Inhibition of cJNK phosphorylation in TNF-alpha-stimulated HL60 cells by Lantha screen assay; format: cell-based; settings: HL-60
[8] = system: Liver microsomes; assay: Metabolic stability in rat liver microsomes assessed as half life; format: ADME, Microsome
Method in brief: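 Rat liver microsomes (1 mg/mL protein) with 4 μM compound and 2 mM NADPH in 50 mM phosphate pH 7.2, after 5 min preincubation, incubated 1 h at 37.5 °C. Aliquots taken every 15 min were quenched with methanol plus internal standard and analysed by LC–MS. Run in duplicate with 2 control compounds of known half-life.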

[9] = biological target: Furin (Homo sapiens, UniProt P09958); assay: Inhibition of furin
Furin, sequence (P09958 whole entry): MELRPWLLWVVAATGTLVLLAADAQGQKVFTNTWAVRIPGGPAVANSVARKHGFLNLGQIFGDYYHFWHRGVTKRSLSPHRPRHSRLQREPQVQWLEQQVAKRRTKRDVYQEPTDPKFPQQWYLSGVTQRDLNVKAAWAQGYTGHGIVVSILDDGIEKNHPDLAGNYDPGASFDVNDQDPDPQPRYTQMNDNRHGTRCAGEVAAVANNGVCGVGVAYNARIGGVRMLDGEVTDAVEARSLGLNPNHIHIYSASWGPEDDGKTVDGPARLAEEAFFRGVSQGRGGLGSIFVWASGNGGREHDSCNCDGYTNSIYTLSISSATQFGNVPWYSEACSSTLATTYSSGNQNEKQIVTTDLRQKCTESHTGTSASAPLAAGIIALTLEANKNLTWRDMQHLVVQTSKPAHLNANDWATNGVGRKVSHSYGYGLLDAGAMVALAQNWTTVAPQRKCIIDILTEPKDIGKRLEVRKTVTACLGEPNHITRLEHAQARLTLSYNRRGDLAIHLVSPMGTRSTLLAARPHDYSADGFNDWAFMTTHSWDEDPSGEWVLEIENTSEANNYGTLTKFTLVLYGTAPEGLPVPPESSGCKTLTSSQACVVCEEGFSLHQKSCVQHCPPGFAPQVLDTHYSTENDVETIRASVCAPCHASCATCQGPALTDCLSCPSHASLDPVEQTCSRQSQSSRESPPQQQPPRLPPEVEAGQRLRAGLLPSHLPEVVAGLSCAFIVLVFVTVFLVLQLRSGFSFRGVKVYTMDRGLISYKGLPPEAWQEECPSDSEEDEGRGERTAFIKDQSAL

## O=[N+]([O-])c1cnc(Sc2nc3ncccc3s2)s1
[1]
  IC50: 0.4 µM
[2]
  IC50: 4.2 µM

## O=[N+]([O-])c1cnc(Sc2nc3cc(Cl)ccc3s2)s1
[1]
  IC50: > 1 µM
[2]
  IC50: > 50 µM

## O=[N+]([O-])c1cnc(Sc2nc3cc(C(F)(F)F)ccc3[nH]2)s1
[1]
  IC50: 0.14 µM
[2]
  IC50: 20.2 µM

## Cc1ccc2[nH]c(Sc3ncc([N+](=O)[O-])s3)nc2c1
[1]
  IC50: 0.02 µM
[2]
  IC50: 3.8 µM

## O=[N+]([O-])c1cnc(Sc2nc3ccccc3[nH]2)s1
[1]
  IC50: 0.67 µM
[2]
  IC50: 8.1 µM

## O=[N+]([O-])c1ccc(Sc2nc3ccccc3o2)c([N+](=O)[O-])c1
[2]
  IC50: > 100 µM

## O=[N+]([O-])c1cnc(Sc2nc3cc(S(=O)(=O)O)ccc3[nH]2)s1
[2]
  IC50: > 50 µM

## Cc1ccc2nc(Sc3ncc([N+](=O)[O-])s3)oc2c1
[1]
  IC50: 0.29 µM
[2]
  IC50: > 50 µM

## O=[N+]([O-])c1cnc(Sc2nc3ccccc3s2)s1
[3]
  IC50: > 100 µM
[4]
  remaining at 1 h: 80%
[5]
  IC50: > 100 µM
[6]
  inhibition: 2%
[1]
  IC50: 0.16 µM
[7]
  IC50: 15 µM
[2]
  IC50: 1.8 µM
[8]
  t1/2: 1.17 h
[9]
  IC50: > 50 µM

## Cn1c(Sc2nc3ccc(Cl)cc3s2)nnc1-c1ccc2ncccc2c1
[2]
  IC50: > 50 µM

## Nc1ncnc2[nH]c(SCc3ccc(C(=O)O)cc3)nc12
[2]
  IC50: 70 µM

## CCOc1ccc2nc(Sc3ncc([N+](=O)[O-])s3)sc2c1
[2]
  IC50: > 50 µM

## Cn1c(Sc2ncc([N+](=O)[O-])s2)nc2ccccc21
[1]
  IC50: 1.5 µM
[2]
  IC50: > 50 µM

## COc1ccc2sc(Sc3ncc([N+](=O)[O-])s3)nc2c1
[3]
  IC50: > 100 µM
[5]
  IC50: > 100 µM
[6]
  inhibition: 5%
[1]
  IC50: 0.1 µM
[2]
  IC50: 1.8 µM
[9]
  IC50: > 50 µM

## Cn1c(Sc2nc3ccc(Cl)cc3s2)nnc1-c1ccc(Cl)cc1Cl
[2]
  IC50: > 50 µM

## Cc1nnc(Sc2nc3ccc(Cl)cc3s2)n1-c1ccc2c(c1)OCCO2
[2]
  IC50: > 50 µM

## Nc1nc(Sc2ncc([N+](=O)[O-])s2)c2nc[nH]c2n1
[1]
  IC50: 1 µM
[2]
  IC50: 55 µM

## O=[N+]([O-])c1ccc2nc(Sc3ncc([N+](=O)[O-])s3)[nH]c2c1
[1]
  IC50: 3.2 µM
[2]
  IC50: 6.4 µM

## COc1ccc2[nH]c(Sc3ncc([N+](=O)[O-])s3)nc2c1
[1]
  IC50: 0.13 µM
[2]
  IC50: 4.7 µM

## O=[N+]([O-])c1cnc(Sc2nc3ccccc3o2)s1
[1]
  IC50: 0.24 µM
[2]
  IC50: 2.7 µM

## O=C(O)c1ccc(CSc2nc3ccccc3[nH]2)cc1
[2]
  IC50: > 100 µM

## O=[N+]([O-])c1cnc(Sc2nc3cc(Cl)ccc3o2)s1
[1]
  IC50: 0.11 µM
[2]
  IC50: 27 µM

## Nc1ncnc2nc(Sc3ncc([N+](=O)[O-])s3)[nH]c12
[1]
  IC50: > 1 µM
[2]
  IC50: 27 µM

## CO/N=C(\C(=O)Sc1nc2ccccc2s1)c1csc(N)n1
[1]
  IC50: 1.7 µM
[2]
  IC50: > 50 µM

## O=[N+]([O-])c1cnc(Sc2nc3ccc(Cl)cc3s2)s1
[1]
  IC50: 0.796 µM
[2]
  IC50: > 50 µM

## O=[N+]([O-])c1cnc(Sc2nc3cc(Cl)c(Cl)cc3[nH]2)s1
[1]
  IC50: 1.5 µM
[2]
  IC50: 23 µM

## COc1ccccc1-c1nnc(Sc2nc3ccc(Cl)cc3s2)n1-c1ccccc1
[2]
  IC50: > 50 µM

## Cn1c(Sc2nc3ccc(Cl)cc3s2)nnc1-c1cccs1
[2]
  IC50: > 50 µM
